Reference: ChEMBL document CHEMBL4177575 (Bioorg Med Chem, 2017)
Calls of active or inactive are those of the source. No cut-off for these calls is given here.

Columns and labels:
[1] = molecular target: Hepatocyte growth factor receptor (Homo sapiens, UniProt P08581); assay: Inhibition of c-MET (unknown origin) incubated for 10 mins using FAM-labeled peptide and ATP by mobility shift assay
Outline: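 Mobility shift assay in 384-well plates. Kinase buffer: 50 mM HEPES pH 7.5, 10 mM MgCl2, 0.0015% Brij-35, 2 mM DTT. Compound, diluted from a 500 μM DMSO stock, preincubated with enzyme 10 min at room temperature. FAM-labelled peptide and ATP then added and the reaction run at 28 °C. Stopped with EDTA-containing buffer and read on Caliper. Inhibition = (max−conversion)/(max−min)×100, with DMSO wells as max and enzyme-free wells as min.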

A549 [2] = assay: Induction of apoptosis in human A549 cells assessed as late apoptotic cell level at 6 uM incubated for 48 hrs by Annexin VFITC and propidium iodide staining based flow cytometry (reference value: 3.4%); assay type: functional
Outline: (§1)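 A549 cells seeded in RPMI 1640 and treated 48 h at 3, 6 or 12 µM. Cells then stained with Annexin V-FITC plus propidium iodide, 30 min at 4 °C in the dark, and analysed on a FACS Calibur flow cytometer.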

PC-3 = assay: Cytotoxicity against human PC3 cells assessed as reduction in cell viability incubated for 72 hrs by MTT assay; assay type: functional, cell-based
Outline: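 Cells grown in MEM with 10% FBS; about 4×10^3 cells per well, pre-incubated 24 h at 37 °C in 5% CO2, then exposed to compound for 72 h. Seven concentrations, threefold serial dilution from 100 ug/mL initial. MTT at 5 µg/mL terminal concentration for 4 h; formazan dissolved in DMSO, absorbance read at 492 nm against 630 nm reference. IC50 is the average of two determinations.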

A549 [3] = assay: Induction of morphological changes in human A549 cells assessed as induction of cell shrinking at 1.85 uM incubated for 12 hrs by acridine orange dye based inverted microscopy and fluorescence microscopy; assay type: functional
Outline: (§2)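 Untreated control included. A549 cells exposed 12 h at 1.85 μM, then single-stained with acridine orange. Nuclei and morphology examined by inverted and fluorescence microscopy.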

A549 [4] = assay: Induction of apoptosis in human A549 cells assessed as early apoptotic cell level at 6 uM incubated for 48 hrs by Annexin VFITC and propidium iodide staining based flow cytometry (reference value: 0.64%); assay type: functional; outline: as §1
A549 [5] = assay: Induction of apoptosis in human A549 cells assessed as early apoptotic cell level at 3 uM incubated for 48 hrs by Annexin VFITC and propidium iodide staining based flow cytometry (reference value: 0.64%); assay type: functional; outline: as §1
A549 [6] = assay: Induction of apoptosis in human A549 cells assessed as early apoptotic cell level at 12 uM incubated for 48 hrs by Annexin VFITC and propidium iodide staining based flow cytometry (reference value: 0.64%); assay type: functional; outline: as §1
A549 [7] = assay: Induction of apoptosis in human A549 cells assessed as late apoptotic cell level at 3 uM incubated for 48 hrs by Annexin VFITC and propidium iodide staining based flow cytometry (reference value: 3.4%); assay type: functional; outline: as §1
A549 [8] = assay: Induction of morphological changes in human A549 cells assessed as induction of apoptotic bodies at 1.85 uM incubated for 12 hrs by acridine orange dye based inverted microscopy and fluorescence microscopy; assay type: functional, cell-based; outline: as §2
[9] = molecular target: Epidermal growth factor receptor (Homo sapiens, UniProt P00533); assay: Inhibition of EGFR (unknown origin) incubated for 10 mins using FAM-labeled peptide and ATP by mobility shift assay
Chain of Epidermal growth factor receptor (P00533 whole entry): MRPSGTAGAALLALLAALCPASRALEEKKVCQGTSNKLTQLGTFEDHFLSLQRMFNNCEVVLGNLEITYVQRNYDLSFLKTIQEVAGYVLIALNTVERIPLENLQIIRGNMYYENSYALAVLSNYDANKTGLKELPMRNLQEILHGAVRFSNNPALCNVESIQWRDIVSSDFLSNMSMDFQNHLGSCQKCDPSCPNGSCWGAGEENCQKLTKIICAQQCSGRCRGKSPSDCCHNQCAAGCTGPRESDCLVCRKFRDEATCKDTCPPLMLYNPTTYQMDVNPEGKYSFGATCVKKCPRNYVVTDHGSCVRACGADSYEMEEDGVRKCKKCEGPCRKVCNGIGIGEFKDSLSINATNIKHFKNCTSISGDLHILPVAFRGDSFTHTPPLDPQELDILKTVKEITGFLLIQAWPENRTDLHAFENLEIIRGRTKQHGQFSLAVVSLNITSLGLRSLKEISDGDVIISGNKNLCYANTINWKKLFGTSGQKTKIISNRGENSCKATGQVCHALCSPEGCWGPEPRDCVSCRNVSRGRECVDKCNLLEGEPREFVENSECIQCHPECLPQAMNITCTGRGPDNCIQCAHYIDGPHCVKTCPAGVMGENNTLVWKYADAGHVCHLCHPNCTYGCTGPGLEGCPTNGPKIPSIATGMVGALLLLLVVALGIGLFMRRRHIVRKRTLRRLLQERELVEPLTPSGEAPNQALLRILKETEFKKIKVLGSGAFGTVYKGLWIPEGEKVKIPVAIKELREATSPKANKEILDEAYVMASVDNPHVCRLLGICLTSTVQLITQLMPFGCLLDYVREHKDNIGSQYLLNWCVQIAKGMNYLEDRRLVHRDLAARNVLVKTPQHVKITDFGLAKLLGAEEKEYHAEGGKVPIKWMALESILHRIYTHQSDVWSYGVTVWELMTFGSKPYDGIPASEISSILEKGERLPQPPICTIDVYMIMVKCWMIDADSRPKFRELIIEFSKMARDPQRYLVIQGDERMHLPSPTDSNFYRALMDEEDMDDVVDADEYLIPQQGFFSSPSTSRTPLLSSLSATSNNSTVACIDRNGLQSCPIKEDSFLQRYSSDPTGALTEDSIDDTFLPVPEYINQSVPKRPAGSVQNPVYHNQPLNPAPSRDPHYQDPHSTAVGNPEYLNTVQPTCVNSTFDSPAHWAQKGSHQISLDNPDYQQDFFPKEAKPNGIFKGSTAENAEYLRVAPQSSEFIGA

Chain of Hepatocyte growth factor receptor (P08581 whole entry): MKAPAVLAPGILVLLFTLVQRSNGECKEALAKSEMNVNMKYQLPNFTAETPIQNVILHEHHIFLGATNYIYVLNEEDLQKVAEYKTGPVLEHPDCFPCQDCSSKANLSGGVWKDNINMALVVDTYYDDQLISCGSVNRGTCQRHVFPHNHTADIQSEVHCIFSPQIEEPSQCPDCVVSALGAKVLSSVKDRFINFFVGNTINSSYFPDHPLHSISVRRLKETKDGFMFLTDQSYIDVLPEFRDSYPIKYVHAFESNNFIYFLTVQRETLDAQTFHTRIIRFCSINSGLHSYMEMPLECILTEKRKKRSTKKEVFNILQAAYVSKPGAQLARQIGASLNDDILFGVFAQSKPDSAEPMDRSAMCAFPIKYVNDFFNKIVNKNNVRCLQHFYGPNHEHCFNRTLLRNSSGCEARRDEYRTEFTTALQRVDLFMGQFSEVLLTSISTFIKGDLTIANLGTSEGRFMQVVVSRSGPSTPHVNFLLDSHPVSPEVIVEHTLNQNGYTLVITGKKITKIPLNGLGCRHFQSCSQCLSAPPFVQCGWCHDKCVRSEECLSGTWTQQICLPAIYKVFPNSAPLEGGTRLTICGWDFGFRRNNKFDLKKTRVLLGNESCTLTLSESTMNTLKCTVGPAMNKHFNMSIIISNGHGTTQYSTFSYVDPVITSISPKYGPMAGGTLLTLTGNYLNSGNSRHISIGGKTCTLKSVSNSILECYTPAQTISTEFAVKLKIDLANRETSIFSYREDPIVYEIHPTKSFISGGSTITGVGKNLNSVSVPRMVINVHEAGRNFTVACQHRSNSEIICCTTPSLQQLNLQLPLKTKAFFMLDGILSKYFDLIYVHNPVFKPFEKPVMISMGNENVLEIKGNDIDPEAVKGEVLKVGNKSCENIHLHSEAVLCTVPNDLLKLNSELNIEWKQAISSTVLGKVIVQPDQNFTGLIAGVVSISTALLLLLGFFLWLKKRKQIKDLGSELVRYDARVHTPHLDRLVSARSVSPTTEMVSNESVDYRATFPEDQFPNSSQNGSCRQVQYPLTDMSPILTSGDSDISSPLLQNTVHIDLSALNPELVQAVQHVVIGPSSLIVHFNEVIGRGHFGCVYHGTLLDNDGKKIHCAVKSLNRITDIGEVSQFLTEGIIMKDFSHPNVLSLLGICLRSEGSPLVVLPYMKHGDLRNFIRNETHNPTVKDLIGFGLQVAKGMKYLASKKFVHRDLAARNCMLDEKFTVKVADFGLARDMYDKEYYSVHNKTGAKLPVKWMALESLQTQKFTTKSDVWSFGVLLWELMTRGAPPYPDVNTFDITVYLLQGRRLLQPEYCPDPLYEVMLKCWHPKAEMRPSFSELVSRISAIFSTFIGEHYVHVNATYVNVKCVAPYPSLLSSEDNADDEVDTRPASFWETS

In the case of `CNC(=O)c1cc(Oc2ccc(C3=NNC(c4cccc(Br)c4)C3)cc2)ccn1` (stereo unspecified), the IC50 [1] is reported as 0.54 µM, the Activity (A549 [2]) is reported as 9.11% and the Activity (PC-3) is reported as “Dose-dependent effect”. The IC50 (PC-3; PC-3, 72 h) was 3.54 µM, the Activity (A549 [3]) was “Active” and the Activity (A549 [4]) was 7.72%. The Activity (A549 [5]) was 2.2%, the Activity (A549 [6]) was 11.95% and the Activity (A549 [7]) was 4.51%. The Activity (A549 [8]) was “Active” and the IC50 [9] was > 10 µM.
